Compound activity from PubChem.
Most compounds without a hit are left out; they make up all but 2.9% or so of the library.
UBC13 polyUb = inhibitors of human UBC13 polyubiquitin chain formation. 0.47% of 330,000 active. TR-FRET. inhibition, % at 20 µM; in the data active = inhibition above about 45%, passing the limit was not always enough
ZTA counter = ZTA (EBV) inhibition in EBNA-1 counter-screen; ZTA-DNA binding, fluorescence polarization; inhibition, % at 11 µM; 0.15% of 320,000 active; AID 2234; in the data active = inhibition above about 33%
PfGluPho inh = PfG6PD (Plasmodium falciparum) enzyme inhibition. PfGluPho enzyme, NADPH resazurin-diaphorase fluorescence. inhibition, % at 20 µM. 0.78% of 350,000 active;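 active = inhibition reaching at least a set limit at 20 µM in the primary screen, cut at about 59% in these data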
PfM18AAP inh-1 = blocks P. falciparum M18 aspartyl aminopeptidase | recombinant PfM18AAP, H-Glu-NHMec fluorogenic cleavage | inhibition, % at 7.35 µM | 1.2% of 290,000 active | AID 1822;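 active = inhibition above the campaign mean inhibition over all tested compounds plus 3 SD, cut at about 28% in these data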
Apaf-1 inh = inhibitors of human Apaf-1 apoptosome; O14727; reconstituted apoptosome caspase-3 activity, DEVD-Rh110 fluorescence; inhibition, % at 20 µM; 0.71% of 330,000 active; active = inhibition of at least 40% at 20 µM
Target sequence (O14727 whole entry, looked up): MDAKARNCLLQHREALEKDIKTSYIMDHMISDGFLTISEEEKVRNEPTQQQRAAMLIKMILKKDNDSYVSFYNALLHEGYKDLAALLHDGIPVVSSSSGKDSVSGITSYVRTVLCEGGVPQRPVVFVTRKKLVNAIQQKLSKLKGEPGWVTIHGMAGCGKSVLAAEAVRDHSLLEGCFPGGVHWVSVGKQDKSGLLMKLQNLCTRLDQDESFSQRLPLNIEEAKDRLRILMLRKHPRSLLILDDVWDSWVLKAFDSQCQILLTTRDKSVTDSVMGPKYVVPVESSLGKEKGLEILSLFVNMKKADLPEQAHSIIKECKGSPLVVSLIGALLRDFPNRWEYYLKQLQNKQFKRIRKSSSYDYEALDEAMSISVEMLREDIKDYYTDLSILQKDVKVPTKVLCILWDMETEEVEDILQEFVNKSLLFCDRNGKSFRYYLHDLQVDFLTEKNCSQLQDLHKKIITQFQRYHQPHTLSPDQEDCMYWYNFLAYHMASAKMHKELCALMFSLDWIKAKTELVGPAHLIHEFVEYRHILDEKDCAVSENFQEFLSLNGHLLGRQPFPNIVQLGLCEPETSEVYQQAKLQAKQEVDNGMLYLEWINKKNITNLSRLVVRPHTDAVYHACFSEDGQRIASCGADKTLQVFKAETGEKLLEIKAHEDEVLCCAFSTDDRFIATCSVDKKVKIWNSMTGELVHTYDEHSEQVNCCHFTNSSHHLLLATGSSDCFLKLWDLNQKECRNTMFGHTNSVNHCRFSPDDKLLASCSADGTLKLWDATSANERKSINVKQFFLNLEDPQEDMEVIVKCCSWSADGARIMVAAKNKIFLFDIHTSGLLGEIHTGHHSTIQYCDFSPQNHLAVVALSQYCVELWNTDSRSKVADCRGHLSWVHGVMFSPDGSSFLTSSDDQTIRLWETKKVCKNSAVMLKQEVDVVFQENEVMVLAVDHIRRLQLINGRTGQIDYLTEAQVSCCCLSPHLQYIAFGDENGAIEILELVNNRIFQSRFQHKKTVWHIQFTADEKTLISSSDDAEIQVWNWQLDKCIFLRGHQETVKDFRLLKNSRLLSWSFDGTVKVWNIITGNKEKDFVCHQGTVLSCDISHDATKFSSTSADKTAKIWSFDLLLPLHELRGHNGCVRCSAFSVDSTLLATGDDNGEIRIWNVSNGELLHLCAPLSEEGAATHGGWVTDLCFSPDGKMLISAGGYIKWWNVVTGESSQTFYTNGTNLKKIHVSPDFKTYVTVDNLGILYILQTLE
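Assay system – apoptosome proteins · Medium – Hepes buffer, pH 7.5 · Also added – cytochrome c with DEVD-Rh110 · Timing – 30 min compound preincubation, 50 min activation, room temperature · Detection – Rh110 fluorescence, excitation 480 nm, emission 540 nm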
EBNA-1 inhibitor = blocks EBNA-1 binding to DNA; EBNA-1 DNA binding, fluorescence polarization; inhibition, % at 14.8 µM; 0.34% of 300,000 active; AID 1950; in the data active = inhibition above about 28%
PfM18AAP inh-2 = confirmation of Plasmodium falciparum M18 aspartyl aminopeptidase inhibitors; inhibition, % at 7.35 µM; recombinant PfM18AAP, H-Glu-NHMec fluorogenic cleavage; shares compounds with PfM18AAP inh-1; AID 2170; 28% of 2,400 active;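 active = mean inhibition over replicate wells above the hit cutoff set for the earlier primary screen, cut at about 29% in these data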
CTSL1 counter = counter-screen for PFM18AAP inhibitors: confirmation of human cathepsin L inhibitors; shares compounds with PfM18AAP inh-1; 2,400 tested, under 10 active; purified cathepsin L1, Z-Leu-Arg-MCA fluorescence; inhibition, % at 5.96 µM;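 active = average inhibition across replicates above the hit cutoff set in the earlier primary screen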
Numbers stand for hits.

How did Cc1nc2ccccn2c1C(=O)NNC(=O)Nc1ccccc1 do in these assays?
UBC13 polyUb: inactive; ZTA counter: inactive; PfGluPho inh: inactive; PfM18AAP inh-1: 66.2; Apaf-1 inh: inactive; EBNA-1 inhibitor: inactive; PfM18AAP inh-2: 66.6; CTSL1 counter: inactive

How did COc1cc2[nH]c(=S)n(Cc3ccccc3)c(=O)c2cc1OC do in these assays?
UBC13 polyUb: inactive; ZTA counter: inactive; PfGluPho inh: inactive; PfM18AAP inh-1: inactive; Apaf-1 inh: inactive; EBNA-1 inhibitor: inactive

Results for CN(C)S(=O)(=O)c1cccc(NC(=S)Nc2ccc3cn[nH]c3c2)c1 ?
UBC13 polyUb: inactive; ZTA counter: inactive; PfGluPho inh: inactive; PfM18AAP inh-1: inactive; Apaf-1 inh: inactive; EBNA-1 inhibitor: inactive

How did O=C(/C=C/c1ccccc1)c1cc(Br)ccc(=O)c1O do in these assays?
UBC13 polyUb: inactive; ZTA counter: inactive; PfGluPho inh: inactive; PfM18AAP inh-1: 54; Apaf-1 inh: inactive; EBNA-1 inhibitor: inactive; PfM18AAP inh-2: inactive; CTSL1 counter: inactive

How did O=C(Nc1ccc(Cl)cc1Cl)Nn1cnnc1 do in these assays?
UBC13 polyUb: inactive; ZTA counter: inactive; PfGluPho inh: inactive; PfM18AAP inh-1: 83; Apaf-1 inh: inactive; EBNA-1 inhibitor: inactive; PfM18AAP inh-2: 77; CTSL1 counter: inactive

What do the screens show for `O=C(N/N=C/c1cccc(F)c1)c1cc(-c2ccco2)nc2ccccc12`?
UBC13 polyUb: inactive; ZTA counter: inactive; PfGluPho inh: inactive; PfM18AAP inh-1: inactive; Apaf-1 inh: inactive; EBNA-1 inhibitor: inactive

What do the screens show for `CCCS(=O)(=O)N1CCC(C(=O)NCCCN(CC)c2cccc(C)c2)CC1`?
UBC13 polyUb: inactive; ZTA counter: inactive; PfGluPho inh: inactive; PfM18AAP inh-1: 39.9; Apaf-1 inh: inactive; EBNA-1 inhibitor: inactive; PfM18AAP inh-2: inactive; CTSL1 counter: inactive

What do the screens show for `CCOc1ccc(C(=O)NCCN(C)C)cc1`?
UBC13 polyUb: inactive; ZTA counter: inactive; PfGluPho inh: inactive; PfM18AAP inh-1: inactive; Apaf-1 inh: inactive; EBNA-1 inhibitor: inactive

Results for O=C(COC(=O)c1ccccc1-n1cnnn1)c1ccc(F)cc1 ?
UBC13 polyUb: inactive; ZTA counter: inactive; PfGluPho inh: inactive; Apaf-1 inh: inactive; EBNA-1 inhibitor: inactive

Results for CC(=O)C1=C(C)NC(SCc2cccc([N+](=O)[O-])c2)=C(C#N)C1c1ccco1 (stereo unspecified) ?
UBC13 polyUb: inactive; ZTA counter: inactive; PfGluPho inh: inactive; PfM18AAP inh-1: 32; Apaf-1 inh: inactive; EBNA-1 inhibitor: inactive; PfM18AAP inh-2: inactive; CTSL1 counter: inactive

How did COc1ccccc1OCC(=O)NC1CCSc2ccccc21 (stereo unspecified) do in these assays?
UBC13 polyUb: inactive; ZTA counter: inactive; PfGluPho inh: inactive; Apaf-1 inh: inactive

How did CCCCc1ccc(NC(=O)N2CCNC(=O)C2CC(=O)Nc2ccsc2C(=O)OC)cc1 (stereo unspecified) do in these assays?
UBC13 polyUb: inactive; ZTA counter: inactive; PfGluPho inh: inactive; PfM18AAP inh-1: inactive; Apaf-1 inh: inactive; EBNA-1 inhibitor: inactive

What do the screens show for `NNC(=O)c1c(O)c2cccc3c2n(c1=O)CCC3`?
UBC13 polyUb: inactive; ZTA counter: inactive; PfGluPho inh: inactive; PfM18AAP inh-1: 34; Apaf-1 inh: inactive; EBNA-1 inhibitor: inactive; PfM18AAP inh-2: inactive; CTSL1 counter: inactive

Results for O=C(NNS(=O)(=O)c1ccc(F)cc1)c1ccc2c(c1)OCO2 ?
UBC13 polyUb: inactive; ZTA counter: inactive; PfGluPho inh: inactive; PfM18AAP inh-1: 49.9; Apaf-1 inh: inactive; EBNA-1 inhibitor: inactive; PfM18AAP inh-2: inactive; CTSL1 counter: inactive

How did C#CCSc1nnnn1-c1cccc(Cl)c1 do in these assays?
UBC13 polyUb: inactive; ZTA counter: inactive; PfGluPho inh: inactive; PfM18AAP inh-1: inactive; Apaf-1 inh: inactive; EBNA-1 inhibitor: inactive

What do the screens show for `CC(C)Nc1nc(NC(C)C)nc(N(C)N)n1`?
UBC13 polyUb: inactive; ZTA counter: inactive; PfGluPho inh: inactive; PfM18AAP inh-1: 48.4; Apaf-1 inh: inactive; EBNA-1 inhibitor: inactive; PfM18AAP inh-2: 39.7; CTSL1 counter: inactive

Results for COc1ccc(NC(=O)NNC(=O)c2cc3occc3n2C)c(OC)c1 ?
UBC13 polyUb: inactive; ZTA counter: inactive; PfGluPho inh: inactive; PfM18AAP inh-1: 60.8; Apaf-1 inh: inactive; EBNA-1 inhibitor: inactive; PfM18AAP inh-2: 38.2; CTSL1 counter: inactive
